An excerpt weighted towards active compounds, which were near 0.79% of everything screened.
hIAP inh – human IAP inhibition | purified IAP, CDP-Star luminescence, 30 min | inhibition, % at 10 µM | hit rate 0.12% among 330,000;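 active means inhibition reaching a set limit with compound at 10 µM in the primary screen, cut at about 35% in these data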
Target sequence (P09923 whole entry, looked up): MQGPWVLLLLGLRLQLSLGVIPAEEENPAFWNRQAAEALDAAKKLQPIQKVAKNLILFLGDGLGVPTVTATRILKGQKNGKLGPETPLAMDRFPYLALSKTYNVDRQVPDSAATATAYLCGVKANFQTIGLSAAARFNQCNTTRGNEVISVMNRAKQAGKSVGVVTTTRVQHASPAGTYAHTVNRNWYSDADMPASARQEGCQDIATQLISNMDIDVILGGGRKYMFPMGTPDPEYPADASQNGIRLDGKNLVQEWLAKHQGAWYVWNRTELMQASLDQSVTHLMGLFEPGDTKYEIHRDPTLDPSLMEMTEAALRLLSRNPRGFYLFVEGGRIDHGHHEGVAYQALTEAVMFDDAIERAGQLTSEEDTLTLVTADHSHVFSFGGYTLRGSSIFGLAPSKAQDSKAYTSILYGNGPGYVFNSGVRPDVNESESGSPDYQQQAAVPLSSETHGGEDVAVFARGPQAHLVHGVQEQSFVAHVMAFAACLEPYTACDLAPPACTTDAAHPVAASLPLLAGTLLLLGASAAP
mIAP activ – mouse IAP activation | muIAP, CDP-Star luminescence, 30 min; active compounds read high; 1 = vehicle-only enzyme signal, 0 = enzyme-free wells | activation factor at 10 µM | hit rate 0.24% among 330,000;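 active means activation factor of at least 2 at 20 µM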
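Assay system: mouse IAP enzyme; reagent: chemiluminescent substrate CDP-Star; dosing: test compounds delivered from DMSO solution; schedule: 30 min at room temperature; measured by: luminescence from enzymatic CDP-Star hydrolysis; controls: DMSO-only wells and no-enzyme negative control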
bIAP act – intestinal alkaline phosphatase (bovine) activation | purified bovine IAP, CDP-star luminescence, 30 min; active compounds read high; fold of DMSO-control signal, blank-subtracted | activation factor at 20 µM | hit rate 0.17% among 200,000 | AID 1016;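 active means activation factor of 2 or more at 20 µM, a signal rise over negative controls twice the positive control's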
bIAP inhibitor – intestinal alkaline phosphatase (bovine) inhibition | inhibition, % at 20 µM | purified bovine IAP, CDP-star luminescence, 30 min | AID 1019 | 190,000 tested, under 10 active;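 active means over 50% inhibition of intestinal alkaline phosphatase at 20 µM in the single-dose screen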
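System: Purified bovine intestinal alkaline phosphatase (IAP) enzyme | Input: IAP diluted 1/65,000,000 in the well | Also added: CDP-star chemiluminescent phosphatase substrate, 30 µM final | Dosing: 20 µM single dose | Times: Enzyme reaction for 30 min at room temperature | Detection: Luminescence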
mIAP inh – mouse IAP inhibition; AID 2806; hit rate 0.2% among 330,000; purified mouse IAP, CDP-Star luminescence, 30 min; inhibition, % at 10 µM;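 active means inhibition of at least 40% at 10 µM in the primary screen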
hIAP activ – human IAP activation; P09923; purified human IAP, CDP-Star luminescence, 30 min; active compounds read high; 1 = vehicle-only enzyme, 0 = enzyme-free background; AID 2524; hit rate 0.16% among 330,000; activation factor at 10 µM;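 active means activation factor of the enzyme at least 2-fold when tested at 20 µM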
hIAP act conf – human IAP activation confirmation; hit rate 10% among 880; activation (%Activity, negative = activation), % at 8.3 µM; shares compounds with hIAP activ; purified IAP, CDP-Star luminescence, 30 min; active compounds read low;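 active means at least twofold enzyme activation in any of six single-dose repeats, which the averaged readout prints as negative percent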
Each line names hits and unclear results; the compound was inactive in the other large screens (follow-up assays come after a bar, where shown).

c1ccc(-c2nnc(CN3CCCCC3)o2)cc1	none (no result: bIAP act, bIAP inhibitor)
O=C(NCCCN1CCCC1=O)c1sc2ccccc2c1Cl	none (no result: bIAP act, bIAP inhibitor)
COc1cc(/C=C2\SC(=S)N(NC(=O)c3ccc(O)cc3)C2=O)ccc1O	hIAP inh 44 (no result: bIAP act, bIAP inhibitor) | hIAP act conf inactive
Cc1ccccc1/C=N/n1c(-c2cc(-c3ccccc3)n[nH]2)n[nH]c1=S	hIAP activ 2 (no result: bIAP act, bIAP inhibitor) | hIAP act conf inactive
CCOC(=O)C(=O)N/N=C(/c1ccccc1)c1ccc(OC)cc1	hIAP inh 37 (no result: bIAP act, bIAP inhibitor) | hIAP act conf inactive
O=S1(=O)N=C(c2ccccc2)C=C(c2ccccc2)N1	none (no result: hIAP inh, bIAP act, bIAP inhibitor, hIAP activ)
COc1ccccc1CNC(=O)CN(c1ccc(C)cc1)S(=O)(=O)c1c(C)noc1C	hIAP inh 38 (no result: bIAP act, bIAP inhibitor) | hIAP act conf inactive
Nc1ccc(CCn2ccnc2)cc1	none (no result: bIAP act, bIAP inhibitor)
C=C1C(O)[C@@H]2O[C@]3(CC[C@H](/C=C/C(C)[C@@H]4CC(C)=CC5(O[C@H](C[C@@](C)(O)CO)CCC5O)O4)O3)CC[C@H]2O[C@@H]1C(O)CC(C)[C@H]1OC2(CCCCO2)CCC1C (some centres not stated)	none (no result: bIAP act, bIAP inhibitor)
O=C(COc1ccc(Cl)cc1)Nc1ccc2c(c1)nc1n2CCOC1	none (no result: bIAP act, bIAP inhibitor)
Cc1ccc(SCc2nc3ccccc3n2CC(=O)Nc2c(C)cccc2C)cc1	none
COc1ccc(N2C(=O)CSC(c3ccccc3)C2=O)cc1 (configuration not stated)	none
O=C(Nc1cccc(Cl)c1)N1CCN2C(=O)c3ccccc3C12c1ccccc1 (configuration not stated)	mIAP activ 2.1
CCN1/C(=C/c2ccc3cc(C)ccc3[n+]2CC)Sc2cc(C)c(C)cc21	none (no result: bIAP inhibitor)
O=C(Nc1cc(C(F)(F)F)ccc1N1CCOCC1)C1CCCO1 (configuration not stated)	none (no result: bIAP act, bIAP inhibitor)
C/C(=N/NC(=O)c1ccc(Cn2cccn2)o1)c1cccc(NC(=O)c2ccncc2)c1	hIAP inh 46 (no result: bIAP act, bIAP inhibitor) | hIAP act conf -101
COC(=O)c1ccc(OC)c(CN2CCCN(Cc3ccc(F)cc3)S2(=O)=O)c1	none (no result: bIAP act, bIAP inhibitor)
COc1cc(/C=C/C(=O)c2ccc(C)c([N+](=O)[O-])c2)cc(OC)c1O	hIAP inh 46.6 | hIAP act conf inactive
Cc1cc(C)cc(NC(=O)C2CCN(S(=O)(=O)c3ccc4[nH]c(=O)ccc4c3)CC2)c1	none (no result: bIAP act, bIAP inhibitor)
Fc1cc(Br)ccc1NC(=S)NCCc1ccccc1	mIAP activ 2.2
CCCOc1ccc(C(=O)NNC(=S)NC(=O)c2ccccc2[N+](=O)[O-])cc1	hIAP activ 2.1 (no result: bIAP act, bIAP inhibitor) | hIAP act conf inactive
CC1=NN2C(=N)/C(=C\c3ccc(SCc4ccccc4)o3)C(=O)N=C2S1	none
Cc1ccccc1CN1CCC(n2nccc2NC(=O)CCCc2ccccc2)CC1	hIAP activ 2.9 (no result: bIAP act, bIAP inhibitor) | hIAP act conf inactive
CCN(CC)C(=O)C(=O)N/N=C/c1ccc(Cl)cc1Cl	hIAP activ 2.12 | hIAP act conf inactive
CCc1ccc(-c2nc(CN3CCC(C(=O)NCc4ccccc4OC)CC3)c(C)o2)cc1	bIAP act 2.6
c1ccc(-c2nnc(CN3CCC4(CC3)OCCO4)o2)cc1	hIAP inh 41 | hIAP act conf inactive
CCOc1cc(/C=C2/C(=O)ON=C2C)cc(Br)c1O	hIAP inh 38 (no result: bIAP act, bIAP inhibitor) | hIAP act conf inactive
COc1cccc(-c2nc(=S)c3c(n2CCCO)CCCC3)c1	hIAP activ 2.4 | hIAP act conf inactive
Cc1ccc(-n2ncc3c(NNC(=O)c4ccco4)ncnc32)cc1Cl	hIAP activ 2.9 (no result: bIAP act, bIAP inhibitor) | hIAP act conf inactive
Cc1c(C)n(Cc2ccccc2)c2ccc(C(=O)O)cc12	none (no result: bIAP act, bIAP inhibitor)
O=C(NNC(=S)NCc1ccco1)c1ccc(Cl)s1	none
O=C(NCC1CCCCC1)c1ccc(F)cc1Cl	hIAP inh 45 (no result: bIAP act, bIAP inhibitor) | hIAP act conf inactive
COc1cc(/C=C(\C#N)C(=O)N2CCOCC2)cc(Br)c1O	none
CCOC(=O)C1CCN(C(=O)N2CCOCC2)CC1	hIAP activ 2 | hIAP act conf inactive
c1ccc(COc2ccc(CNn3cnnc3)cc2)cc1	hIAP inh 54 | hIAP act conf inactive
O=C(NCC1CCCO1)c1ccc([N+](=O)[O-])s1 (configuration not stated)	none (no result: bIAP act, bIAP inhibitor)
CCCCNC(=S)NNC(=O)c1ccco1	hIAP inh 44 | hIAP act conf inactive
COCCNC(=O)CN1C(=O)COc2ccc(S(=O)(=O)N3CC(C)CC(C)C3)cc21 (configuration not stated)	none (no result: bIAP act, bIAP inhibitor)
COc1cc(/C=C2\SC(=S)N(N3CCOCC3)C2=O)ccc1O	hIAP inh 44 (no result: bIAP act, bIAP inhibitor) | hIAP act conf inactive
CC(C)(C)OC(=O)N1CCN(C(=O)c2[nH]cnc2C(=O)Nc2nccs2)CC1	hIAP activ 2.2 (no result: bIAP act, bIAP inhibitor) | hIAP act conf inactive
Cc1ccc(NC(=O)CCC(=O)c2ccc(F)cc2)cc1Cl	none
C[C@H]1CN([C@@H](C)CO)C(=O)Cc2cc(NS(=O)(=O)c3cn(C)cn3)ccc2O[C@@H]1CN(C)C(=O)Nc1ccc(F)cc1	none (no result: bIAP act, bIAP inhibitor)
CCNC(=S)N1C2CCC1CC(NC(=O)Nc1ccc(C(=O)OCC)cc1)C2 (configuration not stated)	none
CN1C(=O)CSc2ccc(NC(=O)NCc3ccccc3)cc21	none
CN(C)CCNC(=O)CCn1nc(-c2ccc(Cl)cc2)ccc1=O	none (no result: bIAP act, bIAP inhibitor)
On1onc2c3cc(-c4ccccc4)nc3ccc21	hIAP inh 37 | hIAP act conf inactive
O=C(Nc1ccc(F)cc1)Nc1ccc(S(=O)(=O)N2CCCC2)cc1	none (no result: bIAP act, bIAP inhibitor)
N=c1c(C(=O)NCCN2CCOCC2)cc2c(=O)n3ccccc3nc2n1CCc1ccccc1	none (no result: bIAP act, bIAP inhibitor)
O=C(NNC(=S)NC(=O)c1ccccc1[N+](=O)[O-])c1ccccc1O	hIAP activ 2.4 | hIAP act conf inactive
CCOc1cc(/C=C2\SC(=S)N(N3CCOCC3)C2=O)ccc1O	hIAP inh 39 (no result: bIAP act, bIAP inhibitor) | hIAP act conf inactive
CCOC(=O)c1sc(NC(=O)Nc2ccccc2)cc1C	none
CCOC(=O)/C(=N\Nc1ccc(OC)cc1)c1csc(Nc2ccccc2)n1	hIAP inh 38.8 | hIAP act conf inactive
COCCC(=O)N1CCC(Oc2ccc(C(=O)N(C)CCCC3CCCC3)cc2)CC1	none (no result: bIAP act, bIAP inhibitor)
Cc1ccc(SCc2nc3ccccc3[nH]2)cc1	none
CC(NS(=O)(=O)c1ccc(Br)cc1)C(=O)Nc1nc2ccccc2[nH]1 (configuration not stated)	hIAP activ 2.1 (no result: bIAP act, bIAP inhibitor) | hIAP act conf inactive
CCc1ccc(NC(=O)C2CCN(S(=O)(=O)c3ccc4c(c3)N(C(C)=O)CCO4)CC2)cc1	hIAP inh 39 (no result: bIAP act, bIAP inhibitor) | hIAP act conf inactive
Cc1ccc(CNC(=O)CCn2cc(-c3ccc(C)cc3)nc2CCN)cc1	none (no result: bIAP act, bIAP inhibitor)
